Data published in ChEMBL document CHEMBL1133742, “17beta-O-Aminoalkyloximes of 5beta-androstane-3beta,14beta-diol with digitalis-like activity: synthesis, cardiotonic activity, structure-activity relationships, and molecular modeling of the Na(+),K(+)-ATPase receptor” (J Med Chem, 2000).

Legend:
Cavia porcellus [1] = assay: Compound dose producing maximum increase in dP/dt, in anesthetized guinea pig during slow intravenous infusion of 11.0 uM solution.; type: functional
Outline: (§1)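 Anesthetized guinea pigs with jugular vein cannula and tracheal intubation (spontaneous respiration); +dP/dt recorded. Compound dissolved in DMSO, diluted with physiological solution to 1% DMSO final, infused IV at 0.16 mL/min until death or up to 90 min. Starting infusate concentration was based on the atrial EC50. Doses for maximal inotropic effect and for death determined; ED80 taken from dose–response curves. Means ± SEM where possible.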

Cavia porcellus [2] = assay: Compound dose causing lethality in anesthetized guinea pig during slow intravenous infusion of 11.0 uM solution.; type: toxicity, organism-based; conditions: in vivo; outline: as §1
[3] = In vitro maximum inotropic effect on contractile force of an electrically driven guinea pig left atrium.; type: functional, Cavia porcellus, Cardiac atrium
Outline: (§2)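 Isolated guinea pig atria in solution bubbled with 95% O2/5% CO2, field-stimulated by platinum electrodes at 1 Hz (1 ms square pulses, twice threshold voltage). After 60 min equilibration, cumulative concentrations added, each held until maximal response or arrhythmia.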

[4] = Percent increase in force of contraction in vitro determined using electrically driven guinea pig left atrium.; type: functional; conditions: Cavia porcellus, Cardiac atrium; outline: as §2
Cavia porcellus [5] = species: Cavia porcellus; assay: Concentration producing 50% of the maximal increase in the force of contraction in isolated guinea pig left atrium; type: functional; conditions: Cardiac atrium; outline: as §2
Cavia porcellus [6] = assay: Compound dose producing 80% of increase in dP/dt in anesthetized guinea pig during slow intravenous infusion of 11.0 uM solution.; type: functional; outline: as §1
Cavia porcellus [7] = assay: Compound dose producing maximum inotropic effect in anesthetized guinea pig during slow intravenous infusion of 11.0 uM solution.; type: functional; outline: as §1
[8] = molecular target: Sodium/potassium-transporting ATPase; assay: In vitro inhibitory concentration against dog kidney Na+/K+ ATPase; type: protein-complex assay, Canis lupus familiaris
Outline: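 Na+,K+-ATPase isolated and purified from dog kidney. Inhibition measured as percent hydrolysis of 32P-ATP with versus without compound. […] Single-concentration entries report percent inhibition at the stated concentration. Compounds tested within 1–4 h of dissolution.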

Cavia porcellus [9] = assay: Compound dose producing maximum increase in dP/dt, in anesthetized guinea pig during slow intravenous infusion of 12.8 uM solution.; type: functional; outline: as §1
Cavia porcellus [10] = assay: Compound dose causing lethality in anesthetized guinea pig during slow intravenous infusion of 12.8 uM solution.; type: toxicity, organism-based; conditions: in vivo; outline: as §1
Cavia porcellus [11] = assay: Compound dose producing 80% of increase in dP/dt in anesthetized guinea pig during slow intravenous infusion of 12.8 uM solution.; type: functional; outline: as §1
Cavia porcellus [12] = assay: Compound dose producing maximum inotropic effect in anesthetized guinea pig during slow intravenous infusion of 12.8 uM solution.; type: functional; outline: as §1
Cavia porcellus [13] = assay: Compound dose causing lethality in anesthetized guinea pig during slow intravenous infusion of 220 uM solution.; type: toxicity, organism-based; conditions: in vivo; outline: as §1
Cavia porcellus [14] = assay: Compound dose producing 80% of increase in dP/dt in anesthetized guinea pig during slow intravenous infusion of 220 uM solution.; type: functional; outline: as §1
Cavia porcellus [15] = assay: Compound dose producing maximum increase in dP/dt, in anesthetized guinea pig during slow intravenous infusion of 220 uM solution.; type: functional; outline: as §1
Cavia porcellus [16] = assay: Compound dose producing maximum inotropic effect in anesthetized guinea pig during slow intravenous infusion of 220 uM solution.; type: functional; outline: as §1
Cavia porcellus [17] = assay: Compound dose producing maximum increase in dP/dt, in anesthetized guinea pig during slow intravenous infusion of 1000 uM solution.; type: functional; outline: as §1
Cavia porcellus [18] = assay: Compound dose causing lethality in anesthetized guinea pig during slow intravenous infusion of 1000 uM solution.; type: toxicity, organism-based; conditions: in vivo; outline: as §1
Cavia porcellus [19] = assay: Compound dose producing 80% of increase in dP/dt in anesthetized guinea pig during slow intravenous infusion of 1000 uM solution.; type: functional; outline: as §1
Cavia porcellus [20] = assay: Compound dose producing maximum inotropic effect in anesthetized guinea pig during slow intravenous infusion of 1000 uM solution.; type: functional; outline: as §1
Cavia porcellus [21] = assay: Compound dose producing 80% of increase in dP/dt in anesthetized guinea pig during slow intravenous infusion of 51.2 uM solution.; type: functional
Outline: (§3)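 Anesthetized guinea pig; jugular vein cannula, trachea intubated, spontaneous respiration. After stabilization, compound in physiological solution with 1% DMSO (final) infused at 0.16 mL/min until death or up to 90 min. Infused concentration chosen from the paced guinea pig atria EC50. Read-out is +dP/dt. Doses for the maximal inotropic increase and for death were determined; ED80 (80% increase over basal) came from dose-response curves. Means ± SEM.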

Cavia porcellus [22] = assay: Compound dose causing lethality in anesthetized guinea pig during slow intravenous infusion of 51.2 uM solution.; type: toxicity, organism-based; conditions: in vivo; outline: as §1
Cavia porcellus [23] = assay: Compound dose producing maximum increase in dP/dt, in anesthetized guinea pig during slow intravenous infusion of 51.2 uM solution.; type: functional; outline: as §3
Cavia porcellus [24] = assay: Compound dose producing maximum inotropic effect in anesthetized guinea pig during slow intravenous infusion of 51.2 uM solution.; type: functional; outline: as §3
Cavia porcellus [25] = assay: Compound dose producing 80% of increase in dP/dt in anesthetized guinea pig during slow intravenous infusion of 375 uM solution.; type: functional; outline: as §1
Cavia porcellus [26] = assay: Compound dose causing lethality in anesthetized guinea pig during slow intravenous infusion of 375 uM solution.; type: toxicity, organism-based; conditions: in vivo; outline: as §1
Cavia porcellus [27] = assay: Compound dose producing maximum increase in dP/dt, in anesthetized guinea pig during slow intravenous infusion of 375 uM solution.; type: functional; outline: as §1
Cavia porcellus [28] = assay: Compound dose producing maximum inotropic effect in anesthetized guinea pig during slow intravenous infusion of 375 uM solution.; type: functional; outline: as §1
Cavia porcellus [29] = assay: Compound dose producing 80% of increase in dP/dt in anesthetized guinea pig during slow intravenous infusion of 41.4 uM solution.; type: functional; outline: as §1
Cavia porcellus [30] = assay: Compound dose causing lethality in anesthetized guinea pig during slow intravenous infusion of 41.4 uM solution.; type: toxicity, organism-based; conditions: in vivo; outline: as §1
Cavia porcellus [31] = assay: Compound dose producing maximum increase in dP/dt, in anesthetized guinea pig during slow intravenous infusion of 41.4 uM solution.; type: functional; outline: as §1
Cavia porcellus [32] = assay: Compound dose producing maximum inotropic effect in anesthetized guinea pig during slow intravenous infusion of 41.4 uM solution.; type: functional; outline: as §1

SMILES: CN(C)CCO/N=C/C=C/[C@H]1CC[C@]2(O)[C@@H]3CC[C@@H]4C[C@@H](O)CC[C@]4(C)[C@H]3CC[C@]12C.O=C(O)C(=O)O
- Emax (Cavia porcellus [1]): 110%
- LD (Cavia porcellus [2]): 0.385 µM/kg
- Concentration giving maximal inotropic effect [3]: 0.3 µM
- Emax [4]: 191%
- EC50 (Cavia porcellus [5]): 57 nM
- ED80 (Cavia porcellus [6]): 0.185 µM/kg
- Emax (Cavia porcellus [7]): 0.275 µM/kg
- IC50 [8]: 30 nM

SMILES: CC(/C=N/OCCN)=C\[C@H]1CC[C@]2(O)[C@@H]3CC[C@@H]4C[C@@H](O)CC[C@]4(C)[C@H]3CC[C@]12C.O=C(O)/C=C/C(=O)O
- Emax (Cavia porcellus [9]): 152%
- LD (Cavia porcellus [10]): 0.292 µM/kg
- Emax [4]: 115%
- EC50 (Cavia porcellus [5]): 70 nM
- ED80 (Cavia porcellus [11]): 0.128 µM/kg
- Emax (Cavia porcellus [12]): 0.201 µM/kg
- IC50 [8]: 30 nM

SMILES: CN(C)CCO/N=C\CC[C@H]1CC[C@]2(O)[C@@H]3CC[C@@H]4C[C@@H](O)CC[C@]4(C)[C@H]3CC[C@]12C.O=C(O)C(=O)O
- Emax [4]: 150%
- EC50 (Cavia porcellus [5]): 650 nM
- LD (Cavia porcellus [13]): 7.83 µM/kg
- ED80 (Cavia porcellus [14]): 0.814 µM/kg
- Emax (Cavia porcellus [15]): 132%
- Emax (Cavia porcellus [16]): 3.65 µM/kg
- IC50 [8]: 100 nM

SMILES: C[C@]12CC[C@H](O)C[C@H]1CC[C@@H]1[C@@H]2CC[C@]2(C)[C@@H](/C=N/OCCCCN)CC[C@]12O.O=C(O)C(=O)O
- Emax (Cavia porcellus [17]): 148%
- LD (Cavia porcellus [18]): 14.8 µM/kg
- Emax [4]: 92%
- EC50 (Cavia porcellus [5]): 2900 nM
- ED80 (Cavia porcellus [19]): 1.41 µM/kg
- Emax (Cavia porcellus [20]): 5.03 µM/kg
- IC50 [8]: 500 nM

SMILES: C[C@H]1O[C@@H](O[C@H]2[C@@H](O)C[C@H](O[C@H]3[C@@H](O)C[C@H](O[C@H]4CC[C@@]5(C)[C@H](CC[C@@H]6[C@@H]5C[C@@H](O)[C@]5(C)[C@@H](C7=CC(=O)OC7)CC[C@]65O)C4)O[C@@H]3C)O[C@@H]2C)C[C@H](O)[C@@H]1O [DIGOXIN]
- ED80 (Cavia porcellus [21]): 0.205 µM/kg
- Concentration giving maximal inotropic effect [3]: 1 µM
- Emax [4]: 184%
- EC50 (Cavia porcellus [5]): 380 nM
- LD (Cavia porcellus [22]): 1.25 µM/kg
- Emax (Cavia porcellus [23]): 167%
- dose to obtain Emax (Cavia porcellus [24]): 0.576 µM/kg

SMILES: CC(/C=N/OCCCN)=C\[C@H]1CC[C@]2(O)[C@@H]3CC[C@@H]4C[C@@H](O)CC[C@]4(C)[C@H]3CC[C@]12C.O=C(O)C(=O)O
- ED80 (Cavia porcellus [25]): 0.447 µM/kg
- Emax [4]: 90%
- EC50 (Cavia porcellus [5]): 170 nM
- LD (Cavia porcellus [26]): 1.67 µM/kg
- Emax (Cavia porcellus [27]): 99%
- Emax (Cavia porcellus [28]): 0.884 µM/kg
- IC50 [8]: 200 nM

SMILES: C[C@]12CC[C@H](O)C[C@H]1CC[C@@H]1[C@@H]2CC[C@]2(C)[C@@H](/C=N/OCCCN)CC[C@]12O.O=C(O)C(=O)O
- ED80 (Cavia porcellus [29]): 0.24 µM/kg
- Emax [4]: 126%
- EC50 (Cavia porcellus [5]): 180 nM
- LD (Cavia porcellus [30]): 0.663 µM/kg
- Emax (Cavia porcellus [31]): 163%
- Emax (Cavia porcellus [32]): 0.435 µM/kg
- IC50 [8]: 20 nM
